In ChEMBL document CHEMBL1126854, “A series of penicillin derived C2-symmetric inhibitors of HIV-1 proteinase: synthesis, mode of interaction, and structure-activity relationships” (J Med Chem, 1993):
pEC50, pIC50: −log10 of the molar value.

Tests used:
[1] = system: Human immunodeficiency virus 1; assay: Inhibitory effects on HIV-1 induced syncytium formation in C8166 cells; type: functional, organism-based; conditions: Human immunodeficiency virus 1, C8166
Method in brief: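 C8166 cells were infected with HIV-1 RF at moi 1×10^-3 and plated at 10^5 cells/well. Compound in Me2SO was serially diluted in RPMI 1640 from 50 to 0.05 μg/mL. Cells were kept 3–4 days at 37 °C, 5% CO2, and checked daily for syncytia. Syncytia were scored against untreated infected controls, and EC50 was calculated as 50% reduction of cytopathic effect.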

MT4 = assay: Inhibition of cytopathic effect of HIV-1 strain RF in MT-4 cell culture; type: functional, cell-based; conditions: Homo sapiens
Method in brief: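 MT-4 cells at 10^6 cells/mL in RPMI 1640 were infected with HIV-1 RF at moi 2×10^-3 (5×10^4 cells/well). Compound in Me2SO was diluted in 10-fold steps from 100 to 0.01 μg/mL. Cells were kept 7 days at 37 °C, 5% CO2, then given MTT for 60 min. Acidified 2-propanol was added and A540 read. EC50 for 50% inhibition of formazan conversion is the mean of duplicates; toxicity was assayed at the same concentrations.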

[2] = target: Human immunodeficiency virus type 1 protease (Human immunodeficiency virus 1, UniProt Q72874); assay: Inhibitory activity against HIV-1 Protease
Method in brief: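 Buffer: 20 mM MES pH 6.0, 2 M NaCl, 5 mM DTT, 2 mM EDTA. Compounds in 25% Me2SO over a concentration range. Incubated 60 min at 37 °C with shaking, then filtered; released radioactivity counted by scintillation. IC50 from duplicate means, standardized to a reference-compound control.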

[3] = Half-life in CD rat at a dose of 5 mg/kg given intravenously; type: ADME, organism-based; design: dose 5 mg/kg, route intravenous; conditions: in vivo, iv
Method in brief: (§1)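 Single intravenous dose in a vehicle of ethanol (10–20%), polyethyleneglycol (10%) and saline. Doses were 5 mg/kg for CD rats (n = 2 per time point), 1 mg/kg for beagles (n = 2) and 5 mg/kg for cynomolgus monkeys (n = 2). Plasma t1/2, plasma clearance and steady-state volume of distribution were derived.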

[4] = Volume of distribution in Cynomolgus monkey at a dose of 5 mg/kg given intravenously; type: ADME, organism-based, Macaca fascicularis; design: dose 5 mg/kg, route intravenous; conditions: in vivo, iv, read-out: Distribution; method in brief: as §1
[5] = Half-life in Beagles dog at a dose of 1 mg/kg given intravenously; type: ADME, organism-based, Canis lupus familiaris; design: dose 1 mg/kg, route intravenous; conditions: beagle, in vivo, iv; method in brief: as §1
[6] = Volume of distribution in CD rat at a dose of 5 mg/kg given intravenously; type: ADME, organism-based; design: dose 5 mg/kg, route intravenous; conditions: in vivo, iv, read-out: Distribution; method in brief: as §1
[7] = Volume of distribution in Beagles dog at a dose of 1 mg/kg given intravenously; type: ADME, organism-based, Canis lupus familiaris; design: dose 1 mg/kg, route intravenous; conditions: beagle, in vivo, iv, read-out: Distribution; method in brief: as §1
[8] = Plasma clearance in CD rat at a dose of 5 mg/kg given intravenously; type: ADME, organism-based; design: dose 5 mg/kg, route intravenous; conditions: iv; method in brief: as §1
[9] = Plasma clearance in Cynomolgus monkey at a dose of 5 mg/kg given intravenously; type: ADME, organism-based, Macaca fascicularis; design: dose 5 mg/kg, route intravenous; conditions: iv; method in brief: as §1
[10] = Half-life in Cynomolgus monkey at a dose of 5 mg/kg given intravenously; type: ADME, organism-based, Macaca fascicularis; design: dose 5 mg/kg, route intravenous; conditions: in vivo, iv; method in brief: as §1
[11] = Plasma clearance in Beagles dog at a dose of 1 mg/kg given intravenously; type: ADME, organism-based, Canis lupus familiaris; design: dose 1 mg/kg, route intravenous; conditions: beagle, iv; method in brief: as §1

SMILES | pEC50 [1] | pEC50 (MT4) | pIC50 [2] | further results
CC1(C)S[C@H]([C@H](NC(=O)Cc2ccccc2)C(=O)NCc2ccccc2)N[C@H]1C(=O)NCCNC(=O)[C@@H]1N[C@@H]([C@H](NC(=O)Cc2ccccc2)C(=O)NCc2ccccc2)SC1(C)C | 7.22 | 6.54 |  | 
CCNC(=O)[C@@H](NC(=O)CCc1ccccc1)[C@@H]1N[C@@H](C(=O)NCCNC(=O)[C@@H]2N[C@@H]([C@H](NC(=O)CCc3ccccc3)C(=O)NCC)SC2(C)C)C(C)(C)S1 | 7.22 | 5.41 | 8.62 | 
CCNC(=O)[C@@H](NC(=O)Cc1ccccc1)[C@@H]1N[C@@H](C(=O)NCCNC(=O)[C@@H]2N[C@@H]([C@H](NC(=O)Cc3ccccc3)C(=O)NCC)SC2(C)C)C(C)(C)S1 | 5.96 | 5.27 |  | half-life [3]: 5 h; Vd [4]: 17 L; half-life [5]: 4 h; Vd [6]: 2.8 L; Vd [7]: 50 L; clearance [8]: 12 mL/min; clearance [9]: 200 mL/min; half-life [10]: 1.2 h; clearance [11]: 300 mL/min
CC1(C)S[C@H]([C@H](NC(=O)Cc2ccccc2)C(=O)N2CCCCC2)N[C@H]1C(=O)NCCNC(=O)[C@@H]1N[C@@H]([C@H](NC(=O)Cc2ccccc2)C(=O)N2CCCCC2)SC1(C)C | 6.64 | 5.74 | 8.16 | 
CCNC(=O)[C@@H](NS(=O)(=O)Cc1ccccc1)[C@@H]1N[C@@H](C(=O)NCCNC(=O)[C@@H]2N[C@@H]([C@H](NS(=O)(=O)Cc3ccccc3)C(=O)NCC)SC2(C)C)C(C)(C)S1 | 4.89 | 4.49 | 7.24 | 
CCNC(=O)[C@@H](NC(=O)Cc1cccs1)[C@@H]1N[C@@H](C(=O)NCCNC(=O)[C@@H]2N[C@@H]([C@H](NC(=O)Cc3cccs3)C(=O)NCC)SC2(C)C)C(C)(C)S1 | 5.28 | 4.57 | 7.82 | 
CCNC(=O)[C@@H](NC(=O)c1ccccc1-c1ccccc1)[C@@H]1N[C@@H](C(=O)NCCNC(=O)[C@@H]2N[C@@H]([C@H](NC(=O)c3ccccc3-c3ccccc3)C(=O)NCC)SC2(C)C)C(C)(C)S1 | 6.77 | 7.52 | 8.00 | 
CC(C)(C)NC(=O)[C@@H]1C[C@@H]2CCCC[C@@H]2CN1C[C@@H](O)[C@H](Cc1ccccc1)NC(=O)[C@H](CC(N)=O)NC(=O)c1ccc2ccccc2n1 | 9.22 | 8.40 |  | 
CN(C)c1ccc(CNC(=O)[C@@H](NC(=O)Cc2ccccc2)[C@@H]2N[C@@H](C(=O)NCCNC(=O)[C@@H]3N[C@@H]([C@H](NC(=O)Cc4ccccc4)C(=O)NCc4ccc(N(C)C)cc4)SC3(C)C)C(C)(C)S2)cc1 | 7.70 | > 8.00 | 7.33 | 
CC1(C)S[C@H]([C@H](NC(=O)Cc2ccccn2)C(=O)NCc2ccc(Cl)cc2Cl)N[C@H]1C(=O)NCCNC(=O)[C@@H]1N[C@@H]([C@H](NC(=O)Cc2ccccn2)C(=O)NCc2ccc(Cl)cc2Cl)SC1(C)C | 6.62 | 6.28 | 7.85 | 
CC1(C)S[C@H]([C@H](NC(=O)Cc2ccccc2)C(=O)NCC2CCCCC2)N[C@H]1C(=O)NCCNC(=O)[C@@H]1N[C@@H]([C@H](NC(=O)Cc2ccccc2)C(=O)NCC2CCCCC2)SC1(C)C | 7.22 | 5.09 | 7.40 | 
CN(C)C(=O)[C@@H](NC(=O)Cc1ccccc1)[C@@H]1N[C@@H](C(=O)NCCNC(=O)[C@@H]2N[C@@H]([C@H](NC(=O)Cc3ccccc3)C(=O)N(C)C)SC2(C)C)C(C)(C)S1 | 5.77 | 5.36 | 8.28 | 
CN(C)c1ccc(CNC(=O)[C@@H](NC(=O)c2ccccc2-c2ccccc2)[C@@H]2N[C@@H](C(=O)NCCNC(=O)[C@@H]3N[C@@H]([C@H](NC(=O)c4ccccc4-c4ccccc4)C(=O)NCc4ccc(N(C)C)cc4)SC3(C)C)C(C)(C)S2)cc1 | 7.52 | > 8.00 | 9.64 | 
CC1(C)S[C@H]([C@H](NC(=O)Cc2ccccc2)C(=O)NCC(F)(F)F)N[C@H]1C(=O)NCCNC(=O)[C@@H]1N[C@@H]([C@H](NC(=O)Cc2ccccc2)C(=O)NCC(F)(F)F)SC1(C)C | 6.66 | 6.55 | 8.36 | 
CC1(C)S[C@H]([C@H](NC(=O)c2ccccc2-c2ccccc2)C(=O)NCc2ccccc2)N[C@H]1C(=O)NCCNC(=O)[C@@H]1N[C@@H]([C@H](NC(=O)c2ccccc2-c2ccccc2)C(=O)NCc2ccccc2)SC1(C)C | 6.89 | 6.96 | 8.12 | 
Cc1cn([C@H]2C[C@H](N=[N+]=[N-])[C@@H](CO)O2)c(=O)[nH]c1=O [ZIDOVUDINE] | 7.52 | 7.70 |  | 
